Results reported in ChEMBL document CHEMBL1144729, “N-pyridin-3-yl- and N-quinolin-3-yl-benzamides: modulators of human vanilloid receptor 1 (TRPV1)” (Bioorg Med Chem Lett, 2008).

What was measured:
[1] = biological target: T1, Transient receptor potential cation channel subfamily V member 1 (Homo sapiens, UniProt Q8NER1); assay: Activity at human TRPV1 in HEK cells assessed by measuring capsaicin-induced calcium level by FLIPR technology; assay type: cell-based, HEK293
How it was run: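 Stably transfected hTRPV1/HEK cells plated on poly-D-lysine and used 2 days later. Loaded with Fluo-3/AM for 1 h, then given a single concentration of compound. Antagonist potency protocol taken from earlier work.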

[2] = biological target: T1, Transient receptor potential cation channel subfamily V member 1; assay: Displacement of [3H]RTX from human TRPV1 receptor expressed in HEK293 cells; assay type: cell-based
How it was run: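 Membranes from HEK293 stably expressing human TRPV1, prepared by homogenisation and differential centrifugation. Binding buffer: 20 mM Hepes pH 7.4, 5.8 mM NaCl, 320 mM sucrose, 2 mM MgCl2, 0.75 mM CaCl2, 5 mM KCl. Incubated 60 min at 37 °C with 0.3–0.6 nM [3H]-RTX. Cooled on ice, alpha-acid glycoprotein added, pellet counted by scintillation. Nonspecific binding defined with 200 nM unlabeled RTX.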

[3] = Metabolic stability in human liver microsomes after 15 mins; assay type: ADME, Microsome; conditions: read-out: Stability
How it was run: (§1)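 Compound incubated with rat or human liver microsomes. Percent of parent remaining measured after 15 min.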

[4] = Elimination half life in Sprague-Dawley rat; assay type: ADME, organism-based; conditions: in vivo
How it was run: (§2)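 Pharmacokinetics measured in male Sprague–Dawley rats after intravenous and oral dosing.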

Rattus norvegicus = assay: Reversal of CFA-induced thermal hyperalgesia in Sprague-Dawley rat at 30 mg/kg, po; assay type: functional
How it was run: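 Thermal hyperalgesia induced by CFA injection in Sprague–Dawley rats. Radiant-heat withdrawal latency measured on a warm glass surface after about 10 min acclimation, before and 24 h after CFA. Single oral dose given, latencies reassessed at 100 min post-dose and compared with vehicle. Analysis by two-way ANOVA with Bonferroni post hoc test, p < 0.05.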

[5] = Clearance in Sprague-Dawley rat; assay type: ADME, organism-based; conditions: in vivo; how it was run: as §2
[6] = Oral bioavailability in Sprague-Dawley rat; assay type: ADME, organism-based; conditions: in vivo; how it was run: as §2
[7] = Metabolic stability in rat liver microsomes after 15 mins; assay type: ADME, Microsome; conditions: read-out: Stability; how it was run: as §1

T1 sequence (Q8NER1 whole entry): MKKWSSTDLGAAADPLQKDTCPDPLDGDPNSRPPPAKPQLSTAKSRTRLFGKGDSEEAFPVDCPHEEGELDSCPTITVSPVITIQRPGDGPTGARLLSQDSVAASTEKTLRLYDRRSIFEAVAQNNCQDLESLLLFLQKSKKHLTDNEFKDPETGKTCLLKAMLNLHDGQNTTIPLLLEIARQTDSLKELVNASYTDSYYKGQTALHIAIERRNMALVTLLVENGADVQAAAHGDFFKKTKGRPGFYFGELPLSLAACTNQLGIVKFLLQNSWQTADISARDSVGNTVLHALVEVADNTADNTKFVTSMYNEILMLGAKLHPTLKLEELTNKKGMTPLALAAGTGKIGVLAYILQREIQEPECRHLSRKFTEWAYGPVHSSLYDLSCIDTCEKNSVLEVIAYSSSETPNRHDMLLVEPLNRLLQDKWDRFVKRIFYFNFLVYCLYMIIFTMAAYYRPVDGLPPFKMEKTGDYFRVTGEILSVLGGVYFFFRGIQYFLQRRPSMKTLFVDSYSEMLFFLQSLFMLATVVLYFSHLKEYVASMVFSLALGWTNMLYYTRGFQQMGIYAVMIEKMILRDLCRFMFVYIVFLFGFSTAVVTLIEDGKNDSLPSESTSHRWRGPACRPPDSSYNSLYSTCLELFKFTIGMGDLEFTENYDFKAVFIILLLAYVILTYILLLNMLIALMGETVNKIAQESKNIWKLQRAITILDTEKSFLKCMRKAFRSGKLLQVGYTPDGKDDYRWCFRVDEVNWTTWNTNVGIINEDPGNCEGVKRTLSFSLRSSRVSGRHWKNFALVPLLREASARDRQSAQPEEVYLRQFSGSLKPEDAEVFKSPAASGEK

| IC50 [1] | Ki [2] | EC50 [1] | Structure (SMILES) | other results |
| --- | --- | --- | --- | --- |
| 0.066 µM | – | – | CCCCN(C)c1ccc(C(=O)Nc2cnc3ccccc3c2)cc1 | – |
| – | 7.26 µM | > 5 µM | CCCCCc1ccc(CC(=O)Nc2cccnc2)cc1 | – |
| > 30 µM | 3.52 µM | – | CCCCCCCc1ccc(C(=O)Nc2cnc3ccccc3c2)cc1 | – |

Second part, the compound before the results:

| Structure (SMILES) | IC50 [1] | Ki [2] | EC50 [1] | other results |
| --- | --- | --- | --- | --- |
| CCCCCCCCN(C)c1ccc(C(=O)Nc2cnc3ccccc3c2)cc1 | – | 0.015 µM | – | – |
| CCCCCCCCCCc1ccc(C(=O)Nc2cccnc2)cc1 | – | 0.607 µM | > 30 µM | – |
| CCCCc1ccc(C(=O)Nc2cnc3ccccc3c2)cc1 | 0.23 µM | 0.053 µM | – | – |
| CCCc1ccc(C(=O)Nc2cnc3ccccc3c2)cc1 | 0.13 µM | 0.06 µM | – | – |
| CCCCCc1ccc(NC(=O)c2cccnc2)cc1 | – | > 3 µM | > 5 µM | – |
| CN(CC1CCCCC1)c1ccc(C(=O)Nc2cnc3ccccc3c2)cc1 | 0.17 µM | 0.016 µM | – | – |
| CN(c1ccc(C(=O)Nc2cnc3ccccc3c2)cc1)C1CCCCC1 | – | – | – | remaining at 0.25 h [3]: 25%; half-life [4]: 1.67 h; Activity (Rattus norvegicus): > 80%; clearance [5]: 20 mL/min/kg; bioavailability [6]: 70%; remaining at 0.25 h [7]: 45% |
